What was measured:
[1] = system: Leishmania donovani; test: Antileishmanial activity against Leishmania donovani LEM703 by MTT assay; type: functional, organism-based
[2] = system: THP-1; test: Cytotoxicity against human THP1 cells after 72 hrs; type: functional, cell-based; details: THP-1, 72 h
Summary of the method: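 THP1 cells at 1 × 10^6 cells/ml were exposed to test concentrations of 50 to 156 for 72 h. About 4 × 10^6 cells were then stained with PI (10 µg/ml) and SYBR-14 (0.1 mg/ml) in HEPES/NaCl/BSA buffer, pH 7.4, for 30 min at 37 °C. Flow cytometry used 488 nm excitation, analysed at least 10,000 cells, excluded autofluorescence and debris, and each experiment was repeated twice.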

[3] = system: Leishmania infantum; test: Antileishmanial activity against Leishmania infantum LEM235 by MTT assay; type: functional, organism-based
[4] = Toxicity against red blood cells assessed as hemolytic activity; type: cell-based, Erythrocyte; details: human
Summary of the method: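 Human red cells from EDTA blood of healthy volunteers were washed thrice in PBS and mixed 1:1 with compound in PBS, 100 to 6.25, for 1 h at 37 °C. After centrifugation at 800g for 10 min, supernatant absorbance was read at 550 nm against 625 nm. % hemolysis = (A − A0)/(Amax − A0) × 100, with PBS as background and water as 100%. HC50 is the concentration giving 50% hemolysis.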

Structure (SMILES)	IC50 [1] [µM]	IC50 [2] [µM]	IC50 [3] [µM]	HC50 [4] [µM]
CCCCCCCCCCCCCCCC=C1CCC(OCCOP(=O)([O-])OCC[N+]2(C)CCCCC2)CC1 (stereo not given)	22	25.7	6.5	> 100
C[N+]1(CCOP(=O)([O-])OCCCCCCCCCCC=C2CCCCC2)CCOCC1	8.25	–	22.8	–
C[N+]1(CCOP(=O)([O-])OCCOC2CCCCC2)CCOCC1	> 100	–	> 100	–
C[N+]1(CCOP(=O)([O-])OCCCCCCCCCCC=C2CCCCC2)CCCCC1	8.7	–	47.6	> 100
C[N+]1(CCOP(=O)([O-])OCCCCCCCCCCC=C2C3CC4CC(C3)CC2C4)CCCCC1	5.41	169	22.6	> 100
C[N+](C)(C)CCOP(=O)([O-])OCCCCCCCCCCCC1CCCCC1	10.3	35.5	8.4	> 100
CCCCCCCCCCCC=C1CCC(OCCOP(=O)([O-])OCC[N+]2(C)CCCCC2)CC1 (stereo not given)	22	–	23.1	–
C[N+](C)(C)CCOP(=O)([O-])OCCOC1CCCCC1	> 100	–	> 100	–
C[N+]1(CCOP(=O)([O-])OCCCCCCCCCCC=C2C3CC4CC(C3)CC2C4)CCOCC1	5.09	37.4	6.64	> 100
C[N+](C)(C)CCOP(=O)([O-])OCCCCC=C1CCCCC1	> 100	–	> 100	–
CCCCCCCCCCCC=C1CCC(OCCOP(=O)([O-])OCC[N+](C)(C)C)CC1 (stereo not given)	7.08	26	3.25	40.6
CCCCCCCCCCCCCC=C1CCC(OCCOP(=O)([O-])OCC[N+](C)(C)C)CC1 (stereo not given)	3.91	20.2	5.25	> 100
C[N+]1(CCOP(=O)([O-])OCCCCC=C2CCCCC2)CCOCC1	> 100	–	> 100	–
CCCCCCCCCCCC=C1CCC(OCCOP(=O)([O-])OCC[N+]2(C)CCOCC2)CC1 (stereo not given)	50.7	–	16.5	> 100
C[N+](C)(C)CCOP(=O)([O-])OCCCCCCCCCCC=C1CCCCC1	2.4	31.3	5.2	68.3
CCCCCCCCCCCCCCCC=C1CCC(OCCOP(=O)([O-])OCC[N+](C)(C)C)CC1 (stereo not given)	45.1	–	21.2	> 100
C[N+]1(CCOP(=O)([O-])OCCCCC=C2CCCCC2)CCCCC1	> 100	–	> 100	–

Structure (SMILES)	IC50 [1] [µM]	IC50 [2] [µM]	IC50 [3] [µM]	HC50 [4] [µM]
C[N+]1(CCOP(=O)([O-])OCCCCC=C2C3CC4CC(C3)CC2C4)CCCCC1	> 100	–	> 100	–
C[N+](C)(C)CCOP(=O)([O-])OCCCCCCCCCCC=C1C2CC3CC(C2)CC1C3	3.16	59.5	6.75	> 100
CCCCCCCCCCCCCCCC=C1CCC(OCCOP(=O)([O-])OCC[N+]2(C)CCOCC2)CC1 (stereo not given)	16.2	18.9	3.7	> 100
CCCCCCCCCCCCCC=C1CCC(OCCOP(=O)([O-])OCC[N+]2(C)CCOCC2)CC1 (stereo not given)	38.6	20.4	15.5	58.8
C[N+](C)(C)C1CCCC1OP(=O)([O-])OCCCCCCCCCCC=C1C2CC3CC(C2)CC1C3 (stereo not given)	3.92	75	38	> 100
C[N+](C)(C)C1CCCC1OP(=O)([O-])OCCCCCCCCCCC=C1CCCCC1 (stereo not given)	8.56	30.7	> 100	76.3
C[N+](C)(C)CCOP(=O)([O-])OCCCCCC1C2CC3CC(C2)CC1C3 (stereo not given)	4.02	59.5	> 100	> 100
C[N+](C)(C)CCOP(=O)([O-])OCCCCCCCCCCCC1C2CC3CC(C2)CC1C3 (stereo not given)	2.88	169	5.97	> 100
C[N+](C)(C)C1CCCCC1OP(=O)([O-])OCCCCCCCCCCC=C1CCCCC1 (stereo not given)	26.3	–	> 100	59.8
CCCCCCCCCCCCCC=C1CCC(OCCOP(=O)([O-])OCC[N+]2(C)CCCCC2)CC1 (stereo not given)	29.7	65	11.4	> 100
C[N+]1(CCOP(=O)([O-])OCCOC2CCCCC2)CCCCC1	> 100	–	> 100	–
C[N+]1(CCOP(=O)([O-])OCCCCC=C2C3CC4CC(C3)CC2C4)CCOCC1	46.9	–	> 100	–
C[N+](C)(C)C1CCCCC1OP(=O)([O-])OCCCCCCCCCCC=C1C2CC3CC(C2)CC1C3 (stereo not given)	16.6	39.7	> 100	66.6
CCCCCCCCCCCCC1CCC(OCCOP(=O)([O-])OCC[N+](C)(C)C)CC1 (stereo not given)	9.49	22.2	5.65	75.7
C[N+](C)(C)CCOP(=O)([O-])OCCCCC=C1C2CC3CC(C2)CC1C3	4.99	> 500	> 100	> 100
CCCCCCCCCCCCCCCCOP(=O)([O-])OCC[N+](C)(C)C [MILTEFOSINE]	–	–	–	38.3
